# TRPC6 act: mouse TRPC6 channel activators, primary screen, cell-based, HEK293, membrane potential dye; HEK293-TRPC6 membrane potential dye fluorescence; stronger effect = higher value; Short transient receptor potential channel 6 (Mus musculus), Q61143; B-score at 10 µM; hit rate 0.13% among 310,000;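 active = B-score of the integrated fluorescence ratio above library mean plus 3 SD, and starting fluorescence ratio within library mean plus 5 SD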;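 note: higher score means more depolarization so channel activation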
# TRPC4 act: activators of mouse TRPC4 channel, primary screen, Fluo4 calcium, HEK293 TRPC4beta/mu-opioid cells; Fluo4 calcium fluorescence; stronger effect = higher value; B-score at 10 µM; hit rate 0.49% among 310,000;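 active = B-score above 5 SD of library B-scores, and initial fluorescence ratio not above library mean plus 5 SD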;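 note: positive B-score marks a calcium rise read as TRPC4 activation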
#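 System: HEK293 cells stably co-expressing mouse TRPC4beta and mu-opioid receptor; Schedule: Fluo4 dye loading 45 min at room temperature, 110 s recording; Detection: Fluo4 fluorescence, kinetic; Evaluation: B-scored integrated calcium fluorescence ratio; Controls: buffer (low) and maximal DAMGO (high).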
# TRPC4 potent: positive allosteric modulators of TRPC4, primary screen, cell-based, mouse TRPC4beta, HEK293 mu-opioid, Fluo-4 calcium; DAMGO EC20, Fluo-4 Ca2+ flux; stronger effect = higher value; B-score at 10 µM; hit rate 0.42% among 310,000;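 active = B-score of calcium response area above 5 SD of library B-scores, with initial fluorescence ratio within 5 SD of library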;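 note: B-score of integrated fluorescence ratio over time as area under calcium response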
# TRPC6 inhibitor: mouse TRPC6 channel inhibitors, primary screen, cell-based, HEK293, membrane potential dye; hit rate 1.1% among 310,000; B-score at 10 µM; ACh-evoked depolarization; stronger effect = lower value; Short transient receptor potential channel 6 (Mus musculus), Q61143;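 active = B-score under library mean minus 3 SD, initial fluorescence not abnormally high, positive integrated signal ratio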;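 note: B-score derived from integrated fluorescence ratio over the kinetic read; more negative B-score means stronger inhibition of depolarization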
# TRPC4 block: inhibitors of mouse TRPC4 channel, primary screen, Fluo4 calcium, HEK293 TRPC4beta/mu-opioid cells; DAMGO-evoked Fluo4 calcium flux; stronger effect = lower value; B-score at 10 µM; hit rate 0.39% among 300,000;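 active = B-score over 3 SD under the library average, no early fluorescence shift, positive overall ratio signal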
#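 Assay system: HEK293 cells with stable TRPC4beta plus mu-opioid receptor expression. Dosing: single dose. Measured by: Fluo4 Ca2+ flux fluorescence. Also added: DAMGO in two steps, submaximal then maximal. Read-out: B score from integrated Fluo4 fluorescence ratio.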
# Kir21 inh: inhibitors of mouse Kir2.1 inward-rectifier potassium channel; AID 1672, 2009; hit rate 0.85% among 310,000; B-score at 10 µM; HEK293-Kir2.1, FluxOR thallium flux fluorescence; stronger effect = lower value;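 active = fluorescence ratio B-score at or below minus 3 SD of library scores, with starting-brightness B-score within 2 SD, cut at about -4.2 in these data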;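 note: channel flux triggered by added potassium and thallium sulfate stimulus; B-score of peak minus minimum fluorescence over baseline after thallium stimulus; more negative B-score means stronger Kir2.1 block with less thallium influx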
# Target sequence (P35561 whole entry, looked up): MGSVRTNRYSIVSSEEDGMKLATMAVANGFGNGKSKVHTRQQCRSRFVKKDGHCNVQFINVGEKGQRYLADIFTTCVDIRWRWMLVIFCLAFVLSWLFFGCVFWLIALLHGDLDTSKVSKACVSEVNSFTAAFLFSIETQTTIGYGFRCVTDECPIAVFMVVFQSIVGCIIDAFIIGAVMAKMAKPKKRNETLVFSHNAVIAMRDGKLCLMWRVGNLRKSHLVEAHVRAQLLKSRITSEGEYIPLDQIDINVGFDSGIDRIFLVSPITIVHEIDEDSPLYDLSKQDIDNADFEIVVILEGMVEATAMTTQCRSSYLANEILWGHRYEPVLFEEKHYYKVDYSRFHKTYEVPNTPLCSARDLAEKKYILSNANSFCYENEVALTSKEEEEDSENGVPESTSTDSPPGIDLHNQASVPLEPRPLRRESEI
# Starred values were filed as active, the others as inactive; i = inactive. A selection: hits, their analogues and other compounds. The true share with any hit is near 2.9%.
SMILES,TRPC6 act,TRPC4 act,TRPC4 potent,TRPC6 inhibitor,TRPC4 block,Kir21 inh
COc1cccc(CNCCNC(=O)c2nonc2N)c1,i,i,i,i,i,-0.25
CCNS(=O)(=O)c1ccc(Br)c(OC)c1,i,i,i,i,-6*,1.19
Cc1ccc(NS(=O)(=O)c2ccc(N3CCN(c4ccc(O)cc4)CC3)c([N+](=O)[O-])c2)c(C)c1,i,i,26*,i,i,1.6
COc1ccc2cc(C(=O)N3CCN(c4ccccc4OC)CC3)[nH]c2c1,i,i,i,i,i,0
C=CCOc1c(Br)cc(/C=N/O)cc1OCC,i,i,i,i,i,-6.02*
COc1ccc(S(=O)(=O)Nc2ccccc2C(=O)NCc2ccco2)cc1,i,i,i,i,i,-2.69
Fc1ccc(CNC(=S)Nc2ccccc2Cl)cc1,i,i,i,i,i,-0.82
Cc1ccccc1OCC(=O)N1N=C(C(F)(F)F)CC1(O)C(C)(C)C (stereo not given),i,i,i,i,i,-0.1
Nc1ccc2c(c1)C(=O)Cc1ccccc1S2,i,i,i,i,i,0.92
CCOCC(=O)Nc1ccc2c(c1)N(S(=O)(=O)c1cccs1)CCC2,i,i,i,i,i,-0.66
O=S(=O)(c1ccccc1)c1nc(-c2cccc(Cl)c2)oc1N1CCOCC1,i,i,10*,i,i,0.3
O=C(OC1CCN(c2ncc(C(F)(F)F)cc2Cl)CC1)c1ccccc1,i,i,i,i,i,0
Cc1cc(OCCn2ccnc2)cc(C)c1Cl,i,129*,i,i,i,-0.33
Cc1cc(OCC(O)CNC(C)c2ccccc2)ccc1C(C)C (stereo not given),i,i,i,i,i,-10.1*
CNC(=S)N(CCc1c(C)[nH]c2ccc(F)cc12)Cc1cccnc1,i,i,i,i,i,0.06
COC(=O)c1c(NC(=O)C(=O)NCCCN2CCOCC2)sc2c1CCCC2,i,i,i,i,i,-4.98*
Cc1ccc(SCCNCc2ccco2)cc1,i,i,10*,i,i,-1.64
O=C(Oc1cccnc1)c1ccco1,i,i,i,i,i,0.2
Cc1ccc(N2CCN(c3ccc(C)cc3)C2c2cccnc2)cc1,i,i,i,i,i,-1.66
Cc1ccccc1C(=O)N1CCC(C(=O)Nc2nc3ccc(F)cc3s2)CC1,i,i,i,i,i,-0.06
CC12CCC(c3c(C(=O)N4CCOCC4)nn(-c4ccccc4)c31)C2(C)C (stereo not given),i,i,10*,i,i,-0.11
Cc1ccc2oc(=O)cc(CN3CCN(Cc4ccccc4)CC3)c2c1,i,i,i,i,i,-1.47
C/C(N)=C(/C#N)C(=O)COC(=O)c1ccncc1,i,i,i,i,i,-0.41
Cc1cc2nc(-c3ccc[nH]c3=O)n(Cc3ccccc3F)c2cc1C,i,i,i,i,i,-0.42
CN(C)C(CNC(=O)c1cnc(Cl)c(Cl)c1)c1ccccc1 (stereo not given),i,223*,i,i,i,-0.84
SMILES,TRPC6 act,TRPC4 act,TRPC4 potent,TRPC6 inhibitor,TRPC4 block,Kir21 inh
CCCCCC(=O)NNC(=S)NC(=O)c1cccc([N+](=O)[O-])c1,i,60*,i,i,i,2.61
c1csc(-c2nc3ccccn3c2NC2CCCCC2)c1,i,i,i,i,i,-0.75
O=C(c1cccs1)N1CCN(c2ncc(C(F)(F)F)cc2Cl)CC1,i,i,i,i,i,1.63
O=C(Nc1nnc(-c2ccccc2)o1)c1ccc(Cl)cc1,i,48*,i,i,i,0.87
CC(Oc1ccc(Br)cc1)C(=O)N1CCc2ccccc21 (stereo not given),i,i,i,i,i,0.51
CN(CCC(=O)Nc1ccc2c(c1)OCO2)Cc1ccccc1,i,53*,i,i,i,0.78
CCCn1ncc(CN2CCC(Cc3cccc(F)c3)(C(=O)OCC)CC2)c1C,i,i,i,i,i,0
Cc1cc(C)c(C(=O)NNC(=O)c2cccnc2)c(C)c1,i,i,i,i,i,0.42
COc1cc(C=O)ccc1OC(=O)c1ccc(C(C)C)cc1,i,i,i,i,-6*,-1.03
Cc1ccc(C)c(-n2cc(CNCCc3cnccn3)c(-c3ccccc3)n2)c1,i,108*,i,i,i,0
Cc1ccc(C)c2c1cc(C)c1nnc(SCC(=O)c3cccs3)n12,i,i,i,i,i,-7.54*
CCn1c(=O)cc(OCC(=O)NCCCN2CC(C)CC(C)C2)c2ccccc21 (stereo not given),i,90*,i,i,i,1.14
O=C(NC(c1cccnc1)C(F)(F)F)c1cc(COc2ccc3c(c2)CCCC3)on1 (stereo not given),i,i,i,i,i,-0.63
O=C(/C=C/c1ccc(S(=O)(=O)N2CCOCC2)cc1)NC(=S)Nc1ccc(N2CCOCC2)cc1,i,i,12*,i,i,-0.09
Cc1nn(CC(=O)N2CCc3ccccc3C2)c(C)c1Cl,i,i,i,i,i,0.66
CCCC(=O)OCCNc1cc(Sc2nccn2C)c2nonc2c1[N+](=O)[O-],i,i,i,i,i,-6.26*

# Bioassay records (PubChem BioAssay)
